According to PubChem BioAssay:
Results filed as inconclusive are left out.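 The calls were made as follows, unless noted: active = growth inhibition above 25% in both replicates, a cutoff set 3 SD above the mean; inconclusive = above 25% in only one replicate; inactive = the rest.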

How the values were obtained:
[1] = OD615 S. cerevisiae growth inhibition, permissive medium, pilot counter-assay, permissive growth control for S. cerevisiae lifespan shortening project (AID 705); details: OD615, 24 h, at 10 µM, hits give high values
How it was run: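 Test system: Saccharomyces cerevisiae strain carrying genetically modified DeaD replicative-lifespan system; buffer or medium: SC raffinose/galactose permissive medium; dosing: one dose 10 µM, DMSO 0.25% final; times: 24 h exposure, 30 °C; measured by: OD at 615 nm; read-out basis: growth inhibition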

[2] = Restrictive medium S. cerevisiae growth inhibition, OD615, pilot screen of yeast lifespan reduction project, restrictive growth control (AID 706;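 active = growth inhibition above a set limit, 3 SD over mean compound inhibition, in both replicates, cut at about 43% in these data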;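 also: modified DeaD lifespan yeast strain shifted to restrictive glucose medium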); details: OD615, 48 h, at 10 µM, hits give high values
How it was run: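 material = engineered S. cerevisiae DeaD strain | buffer or medium = glucose-based CSMM-D restrictive medium | dosing = one concentration, 10 µM final, 0.25% DMSO | schedule = 4 h pre-growth plus 48 h compound exposure, 30 °C | detection = OD615 absorbance reading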

[3] = viability gain of MRP-1-high H69AR cells under doxorubicin, pilot screen, MRP-1 activator project, CellTiter-Glo, duplicate (AID 807;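 active = viability increase at or above a cutoff of the median across tested compounds plus 3 SD, cut at about 8.5% in these data, passing the limit was not always enough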;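 also: compound pretreatment 18-22 h then 72 h combined with doxorubicin; 0% = doxorubicin alone and 100% = vehicle without doxorubicin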); details: H69AR viability with doxorubicin, CellTiter-Glo luminescence; at 10 µM; hits give high values
[4] = growth suppression of beta-catenin knockout HCT116, pilot screen, human colon tumor cells (AID 823;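 active = cell viability at or below a set limit in both duplicate runs, the limit being the all-compound median minus 4 SD, cut at about 23% in these data, passing the limit was not always enough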;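 also: 0% = wells killed by 20 µM Hyamine and 100% = untreated DMSO cell wells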); details: CellTiter-Glo, 60 h, at 10 µM, hits give low values
[5] = growth suppression of PTEN-deleted HCT116, pilot screen, cell-based, HCT116 clonal line, CellTiter-Glo (AID 824;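 active = viability at or below 27.92% in each of two runs, the all-compound median minus 4 SD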;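 also: 0% = 20 µM Hyamine control and 100% = vehicle cell control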); details: 60 h, at 10 µM, hits give low values
[6] = inhibitors of the yeast RAM network, pilot screen, dse1pr::URA3 reporter, 5-FOA selection (AID 869;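 active = inhibition over a set limit, the all-compound mean plus 3 SD, in both replicate runs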;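 also: 0% = DMSO wells with no growth and 100% = 10 µM 1-NA-PP1 with full growth; RAM network block rescues cells from 5-FOA so hits raise OD615 growth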); details: S. cerevisiae dse1pr::URA3 5-FOA growth, OD615, 2 d; at 10 µM; hits give high values; strain carries analog-sensitive mutant Cbk1 kinase
[7] = RAM signaling pathway blockade in yeast – S. cerevisiae, Pdr1DBD-CYC8 efflux-inhibited sensitized strain, primary screen (AID 1298;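 active = RAM network inhibition above 8.4% in each of two replicates, 3 SD over the compound average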;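 also: 0% = DMSO untreated cells without growth and 100% = 10 µM 1-NA-PP1 full growth; higher means more yeast growth rescued from 5-FOA killing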); details: S. cerevisiae cbk1-as DSE1-URA3 strain, 5-FOA growth OD615, 2 d; at 50 µM; hits give high values

COc1ccc(N2C(=O)CCC(C(=O)Nc3ccccn3)C2c2ccc(OC)c(OC)c2)cc1 (stereo unspecified)
inactive: growth inhibition [1] 0.15% | growth inhibition [2] -9.93% | viability increase [3] -0.12% | viability [4] 96.2% | viability [5] 96.9% | inhibition [6] 1.64% | RAM network inhibition [7] 0.04%

Cn1c(=O)oc2cc(S(=O)(=O)NCCCN3CCCC3=O)ccc21
inactive: growth inhibition [1] -7.4% | growth inhibition [2] -6.43% | viability increase [3] -2.65% | viability [4] 99% | viability [5] 98.7% | inhibition [6] 0.615% | RAM network inhibition [7] 0.74%

CC(=O)c1c(N(C)C)ccnc1C(F)(F)F
inactive: growth inhibition [1] -3.09% | growth inhibition [2] 8.03% | viability increase [3] -2.95% | viability [4] 107% | viability [5] 95.4% | inhibition [6] 1.92% | RAM network inhibition [7] 0.62%

CC1=CC(C)(C)N(C(=O)CSc2nccn2C)c2cc(C)ccc21
inactive: growth inhibition [1] -12.3% | growth inhibition [2] -6.42% | viability increase [3] -3.04% | viability [4] 84.6% | viability [5] 84% | inhibition [6] 1.09% | RAM network inhibition [7] 0.77%

COc1ccc(CN2CC34C=CC(O3)C(C(=O)O)C4C2=O)cc1 (stereo unspecified)
inactive: growth inhibition [1] -1.83% | growth inhibition [2] -0.315% | viability increase [3] -0.17% | viability [4] 92.6% | viability [5] 97.1% | inhibition [6] 0.585% | RAM network inhibition [7] 3.17%

O=C(CCCc1ccccc1)NCCN1CCOCC1
inactive: growth inhibition [1] -12.1% | growth inhibition [2] -5.57% | viability increase [3] 1.56% | viability [4] 104% | viability [5] 97.9% | inhibition [6] 0.795% | RAM network inhibition [7] 2.4%

C=CCn1c(C(C)NC(=O)CCC)nc2ccccc21 (stereo unspecified)
inactive: growth inhibition [1] 0.415% | growth inhibition [2] 7.8% | viability increase [3] -0.88% | viability [4] 104% | viability [5] 93.9% | inhibition [6] 1.11% | RAM network inhibition [7] -0.02%

Cn1nc(-c2ccc(Cl)cc2)c2cc(C(=O)N3CCN(c4ccccn4)CC3)sc21
inactive: growth inhibition [1] -0.13% | growth inhibition [2] 28.7% | viability increase [3] -5.31% | viability [4] 37% | viability [5] 35.1% | inhibition [6] -0.47% | RAM network inhibition [7] 4.7%

O=C1CC(c2ccc(S(=O)(=O)NC3CC3)cc2)CN1 (stereo unspecified)
inactive: growth inhibition [1] -9.26% | growth inhibition [2] -7.47% | viability increase [3] -2.08% | viability [4] 110% | viability [5] 103% | inhibition [6] 0.075% | RAM network inhibition [7] -0.6%

Nc1c(C(=O)c2ccc(Br)s2)oc2ccccc12
inactive: growth inhibition [1] -9.21% | growth inhibition [2] -4.51% | viability increase [3] -5.46% | viability [4] 88.8% | viability [5] 88.7% | inhibition [6] -0.045% | RAM network inhibition [7] 2.7%

COc1cccc(-n2c(=O)[nH]cc(C(=O)Nc3ccc(NC(C)=O)cc3)c2=O)c1
inactive: growth inhibition [1] -13.3% | growth inhibition [2] 4% | viability increase [3] 0.63% | viability [4] 106% | viability [5] 96.6% | inhibition [6] 3.3% | RAM network inhibition [7] 4.32%

COc1ccccc1-c1c(C)nn2c(C)cc(C)nc12
inactive: growth inhibition [1] -5.75% | growth inhibition [2] -1.54% | viability increase [3] -1.88% | viability [4] 97.5% | viability [5] 97.3% | inhibition [6] 0.895% | RAM network inhibition [7] 1.79%

CC1CN(S(=O)(=O)c2ccc(C(=O)Nc3sc4c(c3C(N)=O)CCN(C)C4)cc2)CC(C)O1 (stereo unspecified)
inactive: growth inhibition [1] -6.76% | growth inhibition [2] -7.93% | viability increase [3] -0.69% | viability [4] 91.9% | viability [5] 97.7% | inhibition [6] 1.35% | RAM network inhibition [7] 5.2%

CC1CCCC(C)N1CCCNC(=O)Cn1cc2c(n1)CCCC2 (stereo unspecified)
inactive: growth inhibition [1] 9.32% | growth inhibition [2] 6.46% | viability increase [3] -1.41% | viability [4] 95.7% | viability [5] 92.5% | inhibition [6] -0.06% | RAM network inhibition [7] 6.61%

COc1ccc(Cl)cc1N(CC(=O)Nc1ccc2c(c1)OCCO2)S(C)(=O)=O
inactive: growth inhibition [1] -2.33% | growth inhibition [2] 0.055% | viability increase [3] -2.78% | viability [4] 92.7% | viability [5] 89.4% | inhibition [6] 3.33% | RAM network inhibition [7] 2.8%

CCOc1ccc(/C(=N\O)C(C)NO)cc1 (stereo unspecified)
inactive: growth inhibition [1] -16.4% | growth inhibition [2] -10.4% | viability increase [3] 1.06% | viability [4] 87.9% | viability [5] 97.1% | inhibition [6] 0.925% | RAM network inhibition [7] 3.88%

Cc1ccc(-n2ncc3c(=O)[nH]c(SCC(=O)N4CCCC4)nc32)cc1C
inactive: growth inhibition [1] -6.01% | growth inhibition [2] -4.8% | viability increase [3] -4.32% | viability [4] 105% | viability [5] 91.8% | inhibition [6] 1.81% | RAM network inhibition [7] 1.73%

COc1ccc(C(=O)OCCN2C(=O)c3ccccc3C2=O)cc1
inactive: growth inhibition [1] -3.96% | growth inhibition [2] -5.23% | viability increase [3] -0.3% | viability [4] 100% | viability [5] 93.7% | inhibition [6] 0.645% | RAM network inhibition [7] 7.05%

Cn1c(=O)n(C)c2cc(CN3C(=O)OC(C)(C)C3(C)O)ccc21 (stereo unspecified)
inactive: growth inhibition [1] 2.22% | growth inhibition [2] 0.365% | viability increase [3] -1.11% | viability [4] 105% | viability [5] 95.2% | inhibition [6] 0.09% | RAM network inhibition [7] 4.45%

CCOC(=O)c1c(C)n(C)c2ccc(OCC(O)CN3CCC(C)CC3)cc12 (stereo unspecified)
inactive: growth inhibition [1] -1.52% | growth inhibition [2] 4.4% | viability increase [3] -5.47% | viability [4] 70.2% | viability [5] 75.8% | inhibition [6] 0.415% | RAM network inhibition [7] -0.57%

Cc1cc(C)n(C(CC(=O)N2CCc3ccccc3C2)C(=O)O)n1 (stereo unspecified)
inactive: growth inhibition [1] -3.07% | growth inhibition [2] -0.04% | viability increase [3] 0.01% | viability [4] 102% | viability [5] 95.5% | inhibition [6] 0% | RAM network inhibition [7] 5.81%

COC(=O)CCS(=O)(=O)c1cc(Cl)ccc1Cl
inactive: growth inhibition [1] -5.18% | growth inhibition [2] 7.17% | viability increase [3] -1.81% | viability [4] 95.4% | viability [5] 94.9% | inhibition [6] -1.08% | RAM network inhibition [7] 1.34%

C=CCNC(=O)c1c(Cl)cccc1Cl
inactive: growth inhibition [1] -12.2% | growth inhibition [2] 3.24% | viability increase [3] -1.31% | viability [4] 90.5% | viability [5] 97.3% | inhibition [6] 0.94% | RAM network inhibition [7] 3.89%
